The source made the active and inactive calls. The calls are words filed in the database; no cut-off is given here.
What was measured:
[1] = Cytotoxicity against human OVCAR4 cells after 48 hrs by SRB assay; assay type: functional; details: OVCAR-4, 48 h
Summary of the method: (§1)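 GI50 from the NCI Developmental Therapeutics Program in vitro human tumor cell screen. Cell lines were maintained in RPMI 1640 with 5% fetal bovine serum and 2 mM L-glutamine. They were seeded at 5000–40 000 cells/well, depending on each line's doubling time, then exposed to drug for 48 h at 37 °C, 5% CO2.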

[2] = system: SK-MEL-2; assay: Cytotoxicity against human SK-MEL-2 cells after 48 hrs by SRB assay; assay type: functional; details: SK-MEL-2, 48 h; summary of the method: as §1
[3] = system: DU-145; assay: Cytotoxicity against human DU145 cells after 48 hrs by SRB assay; assay type: functional; details: DU-145, 48 h
Summary of the method: (§2)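 GI50 was determined in the NCI Developmental Therapeutics Program in vitro 60-line cancer screen. Tumour lines were maintained in RPMI 1640 containing 5% FBS and 2 mM L-glutamine. Cells were inoculated at 5000–40 000 cells/well according to each line's doubling time before drug exposure.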

[4] = system: U-251; assay: Cytotoxicity against human U251 cells after 48 hrs by SRB assay; assay type: functional; details: U-251, 48 h
Summary of the method: (§3)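 GI50 from the NCI-60 DTP human tumour line screen. Lines grown in RPMI 1640 with 5% fetal bovine serum and 2 mM L-glutamine, plated at 5000–40 000 cells/well according to doubling time. Incubated 48 h at 37 °C, 5% CO2.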

[5] = system: M14; assay: Cytotoxicity against human M14 cells after 48 hrs by SRB assay; assay type: functional; details: M14, 48 h; summary of the method: as §2
[6] = system: RPMI-8226; assay: Cytotoxicity against human RPMI8226 cells after 48 hrs by SRB assay; assay type: functional; details: RPMI-8226, 48 h; summary of the method: as §1
[7] = Cytotoxicity against human EKVX cells after 48 hrs by SRB assay; assay type: functional; summary of the method: as §2
[8] = system: RXF 393; assay: Cytotoxicity against human RXF393 cells after 48 hrs by SRB assay; assay type: functional; details: RXF 393, 48 h; summary of the method: as §1
[9] = system: CAKI-1; assay: Cytotoxicity against human Caki1 cells after 48 hrs by SRB assay; assay type: functional; details: CAKI-1, 48 h; summary of the method: as §2
[10] = system: PC-3; assay: Cytotoxicity against human PC3 cells after 48 hrs by SRB assay; assay type: functional; details: PC-3, 48 h; summary of the method: as §1
[11] = Induction of [32P]-labeled 49-mer oligonucleotide duplex DNA 12 interstrand cross-linking (unknown origin) at purine nucleotide site using compound radiolabeled at 5' of 12b in phosphate buffer at pH 7 at 90 degC after 30 mins by PAGE
[12] = system: HT-29; assay: Cytotoxicity against human HT-29 cells after 48 hrs by SRB assay; assay type: functional; details: HT-29, 48 h; summary of the method: as §2
[13] = system: NCI-H522; assay: Cytotoxicity against human NCI-H522 cells after 48 hrs by SRB assay; assay type: functional; details: NCI-H522, 48 h; summary of the method: as §1
[14] = system: MDA-MB-468; assay: Cytotoxicity against human MDA-MB-468 cells after 48 hrs by SRB assay; assay type: functional; details: MDA-MB-468, 48 h; summary of the method: as §1
[15] = Induction of [32P]-labeled 49-mer oligonucleotide duplex DNA 12 interstrand cross-linking (unknown origin) at purine nucleotide site using compound radiolabeled at 3' of 12a at 90 deg C after 30 mins by PAGE in presence of piperidine
[16] = Cytotoxicity against human OVCAR3 cells after 48 hrs by SRB assay; assay type: functional; details: OVCAR-3, 48 h; summary of the method: as §1
[17] = Cytotoxicity against human Hs578T cells after 48 hrs by SRB assay; assay type: functional; details: Hs-578T; summary of the method: as §2
[18] = Induction of [32P]-labeled 49-mer oligonucleotide duplex DNA 12 interstrand cross-linking (unknown origin) at purine nucleotide site using compound radiolabeled at 5' of 12a in phosphate buffer at pH 7 at 90 degC after 30 mins by PAGE
Summary of the method: (§4)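 Cross-linked duplex, with strand 12a 32P-labelled at the 5′ end, heated at 90 °C either in phosphate buffer pH 7.0 or in 1.0 M piperidine. Cleavage sites were assigned by denaturing PAGE against G + A sequencing and Fe·EDTA markers.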

[19] = Induction of [32P]-labeled 49-mer oligonucleotide duplex DNA 12 interstrand cross-linking (unknown origin) at purine nucleotide site using compound radiolabeled at 5' of 12b at 90 deg C after 30 mins by PAGE in presence of piperidine
[20] = Induction of [32P]-labeled 49-mer oligonucleotide duplex DNA 12 interstrand cross-linking (unknown origin) at purine nucleotide site using compound radiolabeled at 5' of 12a at 90 deg C after 30 mins by PAGE in presence of piperidine; summary of the method: as §4
[21] = system: SF-295; assay: Cytotoxicity against human SF295 cells after 48 hrs by SRB assay; assay type: functional; details: SF-295, 48 h; summary of the method: as §1
[22] = system: HOP-92; assay: Cytotoxicity against human HOP92 cells after 48 hrs by SRB assay; assay type: functional; details: HOP-92, 48 h; summary of the method: as §2
[23] = system: SN12C; assay: Cytotoxicity against human SN12C cells after 48 hrs by SRB assay; assay type: functional; summary of the method: as §1
[24] = system: MDA-MB-435; assay: Cytotoxicity against human MDA-MB-435 cells after 48 hrs by SRB assay; assay type: functional; details: MDA-MB-435, 48 h; summary of the method: as §1
[25] = system: IGROV-1; assay: Cytotoxicity against human IGROV1 cells after 48 hrs by SRB assay; assay type: functional; details: IGROV-1, 48 h; summary of the method: as §2
[26] = system: K562; assay: Cytotoxicity against human K562 cells after 48 hrs by SRB assay; assay type: functional; details: K562, 48 h; summary of the method: as §2
[27] = Cytotoxicity against human NCI-ADR-RES cells after 48 hrs by SRB assay; assay type: functional; summary of the method: as §1
[28] = Cytotoxicity against human HCT15 cells after 48 hrs by SRB assay; assay type: functional; details: HCT-15, 48 h; summary of the method: as §2
[29] = system: NCI-H460; assay: Cytotoxicity against human NCI-H460 cells after 48 hrs by SRB assay; assay type: functional; details: NCI-H460, 48 h; summary of the method: as §1
[30] = system: BT-549; assay: Cytotoxicity against human BT549 cells after 48 hrs by SRB assay; assay type: functional; details: BT-549, 48 h; summary of the method: as §2
[31] = system: SK-MEL-28; assay: Cytotoxicity against human SK-MEL-28 cells after 48 hrs by SRB assay; assay type: functional; details: SK-MEL-28, 48 h; summary of the method: as §1
[32] = system: Malme-3M; assay: Cytotoxicity against human MALME-3M cells after 48 hrs by SRB assay; assay type: functional; summary of the method: as §2
[33] = system: KM12; assay: Cytotoxicity against human KM12 cells after 48 hrs by SRB assay; assay type: functional; details: KM12, 48 h; summary of the method: as §2
[34] = system: SNB-19; assay: Cytotoxicity against human SNB19 cells after 48 hrs by SRB assay; assay type: functional; details: SNB-19, 48 h; summary of the method: as §3
[35] = Cytotoxicity against human UACC62 cells after 48 hrs by SRB assay; assay type: functional; details: UACC-62, 48 h; summary of the method: as §3
[36] = Cytotoxicity against human OVCAR8 cells after 48 hrs by SRB assay; assay type: functional; details: OVCAR-8, 48 h; summary of the method: as §1
[37] = Induction of [32P]-labeled 49-mer oligonucleotide duplex DNA 12 with GNC sequence at terminus (unknown origin) interstrand cross-linking at 50 uM after 16 hrs by PAGE in presence of H2O2
Summary of the method: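 32P-labelled 12a (1.0 μM) annealed with 1.5 equiv of 12b in 10 mM potassium phosphate pH 7 / 100 mM NaCl (65 °C for 3 min, then slow cooling). Duplex incubated with compound (final 1 μM–5 mM), with or without H2O2, in NaCl and potassium phosphate pH 8 at room temperature for 16 h. Quenched in formamide; 20% denaturing PAGE.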

Compound | GI50 [1] [µM] | GI50 [2] [µM] | GI50 [3] [µM] | GI50 [4] [µM] | GI50 [5] [µM] | GI50 [6] [µM] | GI50 [7] [µM] | GI50 [8] [µM] | GI50 [9] [µM] | GI50 [10] [µM] | Activity [11] | GI50 [12] [µM] | GI50 [13] [µM] | GI50 [14] [µM] | Activity [15] | GI50 [16] [µM] | Activity [18] | Activity [19] | Activity [20] | Activity [37] [%] | other results
CC1(C)OB(c2ccc(N(CCCl)CCOS(C)(=O)=O)cc2)OC1(C)C | 13.9 | 21.5 | 4.52 | 0.7 | 5.68 | 14.7 | 24.5 | 5.71 | 3.1 | 15.1 | Active | 14.6 | 5.99 | 1.07 | Active | 13.4 | Active | Active | Active | 3 | GI50 [17]: 24.1 µM; GI50 [21]: 2.99 µM; GI50 [22]: 11.5 µM; GI50 [23]: 4.4 µM; GI50 [24]: 15.3 µM; GI50 [25]: 13.6 µM; GI50 [26]: 19 µM; GI50 [27]: 6.52 µM; GI50 [28]: 13.5 µM; GI50 [29]: 0.49 µM; GI50 [30]: 12 µM; GI50 [31]: 15.6 µM; GI50 [32]: 14 µM; GI50 [33]: 25.8 µM; GI50 [34]: 10.2 µM; GI50 [35]: 5.83 µM; GI50 [36]: 8.2 µM
CC1(C)OB(c2ccc(N(CCBr)CCBr)cc2)OC1(C)C | – | – | – | – | – | – | – | – | – | – | Active | – | – | – | Active | – | Active | Active | Active | 3 | –
CC1(C)OB(c2ccc(N(CCBr)CCOS(C)(=O)=O)cc2)OC1(C)C | – | – | – | – | – | – | – | – | – | – | Active | – | – | – | Active | – | Active | Active | Active | 3 | –
CC1(C)OB(c2ccc(N(CCCl)CCBr)cc2)OC1(C)C | 14.4 | 20.8 | 6.69 | 5.07 | 7.86 | 19.4 | 22.5 | 10.4 | 3.52 | 17.7 | Active | 18.8 | 11.7 | 1.49 | Active | 15 | Active | Active | Active | 3 | GI50 [17]: 27.4 µM; GI50 [21]: 2.64 µM; GI50 [22]: 12.8 µM; GI50 [23]: 4.45 µM; GI50 [24]: 16.5 µM; GI50 [25]: 19.1 µM; GI50 [26]: 22.6 µM; GI50 [27]: 6.69 µM; GI50 [28]: 17.1 µM; GI50 [29]: 0.42 µM; GI50 [30]: 12.1 µM; GI50 [31]: 20.6 µM; GI50 [32]: 18.4 µM; GI50 [33]: 31.3 µM; GI50 [34]: 10.6 µM; GI50 [35]: 9.38 µM; GI50 [36]: 11.9 µM
CC1(C)OB(c2ccc(N(CCCl)CCCl)cc2)OC1(C)C | 17.4 | 22.1 | 4.25 | 3.75 | 5.1 | 10.9 | 18.6 | 10.3 | 2.78 | 14.3 | Active | 13.8 | 6.59 | 1.6 | Active | 14.6 | Active | Active | Active | 3 | GI50 [17]: 26.2 µM; GI50 [21]: 2.11 µM; GI50 [22]: 9.24 µM; GI50 [23]: 4.11 µM; GI50 [24]: 14.2 µM; GI50 [25]: 15.6 µM; GI50 [26]: 17.2 µM; GI50 [27]: 5.33 µM; GI50 [28]: 13.2 µM; GI50 [29]: 0.33 µM; GI50 [30]: 10.5 µM; GI50 [31]: 21 µM; GI50 [32]: 17.5 µM; GI50 [33]: 14.9 µM; GI50 [34]: 8.06 µM; GI50 [35]: 6.12 µM; GI50 [36]: 7.83 µM
